# Yeast superoxide – lowers age-related superoxide in aged yeast cells. AID 2690. superoxide response (% of plate mean), % at 10 µM. S. cerevisiae aged cells, superoxide DHE fluorescence; hits give low values. hit rate 0.18% among 330,000;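 active = superoxide response under a set limit, about three screen SD below normal, cut at about 65% in these data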;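 note: yeast aged for seven days with compound at 30 °C before DHE staining; 100% = average MFI of all compound-treated wells on the plate with controls excluded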
# proCasp3 act – activates human procaspase-3; hit rate 0.11% among 330,000; P42574; activation, % at 8.5 µM; recombinant procaspase-3 D3A, Ac-DEVD-pNA absorbance 405 nm; AID 463141;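 active = activation above the mean of all tested compounds plus 3 SD, cut at about 21% in these data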;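 note: 0% = DMSO alone and 100% = DMSO wells spiked with extra 5 µM PC-3 D3A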
# Target sequence (P42574 whole entry D9A/D28A/D175A): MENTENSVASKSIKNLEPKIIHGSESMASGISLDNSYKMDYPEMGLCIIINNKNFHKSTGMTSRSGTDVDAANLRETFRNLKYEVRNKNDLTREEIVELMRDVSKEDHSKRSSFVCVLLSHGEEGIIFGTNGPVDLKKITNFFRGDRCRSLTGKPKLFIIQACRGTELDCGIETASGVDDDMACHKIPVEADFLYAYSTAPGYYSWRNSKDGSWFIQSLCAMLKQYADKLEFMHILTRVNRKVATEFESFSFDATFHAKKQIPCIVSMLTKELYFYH
#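 Assay system – Procaspase-3 D3A mutant, all three cleavage aspartates alanine · Controls – DMSO-only low control, 5 µM PC-3 D3A high control · Schedule – 1 h compound preincubation, 2 h substrate hydrolysis at 25 °C · Signal – 405 nm absorbance of p-nitroaniline, reads at 0 and 120 min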
# LANA-H2B inh – blocks KSHV LANA binding to histone H2A/H2B; Q9QR71; cell-free LANA-H2A/H2B peptide, fluorescence polarization; inhibition, % (concentration not given with the values); hit rate 0.6% among 320,000; in the data active = inhibition mostly above about 10%, no sharp cut-off; inactive = mostly below about 6.7%
# ARFGAP1 inhibitor – rat ARFGAP1 inhibition; Q62848; Arfgap1-stimulated ARF1 GTP hydrolysis, GDP FP detection; inhibition, % at 16.5 µM; hit rate 0.26% among 360,000; AID 651572;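 active = inhibition above a per-plate limit, mean inhibition of low control wells plus 3 SD, cut at about 25% in these data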;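 note: 0% = DMSO wells with enzyme and 100% = wells lacking Arfgap1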
# Target sequence (Q62848 1-136 limits assumed): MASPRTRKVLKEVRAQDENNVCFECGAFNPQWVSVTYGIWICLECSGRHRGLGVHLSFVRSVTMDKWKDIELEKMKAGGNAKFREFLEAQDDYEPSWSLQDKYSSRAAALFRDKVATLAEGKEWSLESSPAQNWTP
#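 system = rat Arfgap1 catalytic domain, aa 1-136 | technique = FP, GDP Alexa 633 tracer displaced from anti-GDP antibody, 620/688 nm | compound = one concentration, 16.5 µM, DMSO 1.26% | medium = HEPES-based buffer, pH 7.5 | timing = compound-enzyme preincubation 20 min, reaction 120 min, detection 60 min, 25 °C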
# ASAP1 inh – blocks human ASAP1-stimulated Arf1 GTP hydrolysis; GDP FP detection; inhibition, % at 16.5 µM; hit rate 0.19% among 360,000; AID 624377; in the data active = inhibition above about 25%;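 note: 0% = vehicle with enzyme and substrate and 100% = no enzyme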
# procasp7 counter – counter-screen: procaspase-7 (human) activation; P55210; recombinant procaspase-7, Ac-DEVD-pNA absorbance 405 nm; D23A/D198A/D206A triple mutant, cannot self-cleave; scale: DMSO 0, 5 µM enzyme 100; activation, % at 8.5 µM; hit rate 0.093% among 330,000; AID 463210;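 active = percent activation above the screen-wide mean plus 3 SD, cut at about 25% in these data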
#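 Detection: p-Nitroaniline absorbance at 405 nm, read at 0 and 120 min; system: Uncleavable procaspase-7 mutant enzyme; evaluation: % activation from two-timepoint absorbance difference, scaled to controls; times: 1 h enzyme–compound preincubation and 2 h substrate reaction, both 25 °C; buffer or medium: Zinc-free HEPES pH 7.4 with 300 mM NaCl, 0.01% Triton X-100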
# PC3 dual counter – counter-screen for dual procaspase-3/7 activators: human procaspase-3 activation | shares compounds with procasp7 counter | recombinant PC-3 D3A, Ac-DEVD-pNA absorbance 405 nm; aspartates 9, 28, 175 changed to alanine; 100% = enzyme control | activation, % at 8.5 µM | 290 tested, under 10 active;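 active = mean percent activation across triplicates above a set limit taken from the earlier primary procaspase-3 screen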;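 note: 0% = DMSO wells and 100% = DMSO wells with 5 µM added PC-3 D3A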
# Procasp7 act – confirmation of dual procaspase activators: human procaspase-7 activation; shares compounds with procasp7 counter; recombinant procaspase-7, Ac-DEVD-pNA absorbance 405 nm; D23A/D198A/D206A mutant that cannot self-cleave; activation, % at 8.5 µM; 290 tested, under 10 active;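 active = mean activation above a set limit carried over from the earlier primary screen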;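 note: 0% = DMSO only and 100% = DMSO with added 5 µM PC-7 enzyme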
# An asterisk follows results filed as active; . = no result given. Compounds with a hit are over-represented: about 1.2% of the library has one in this group of screens.
SMILES,Yeast superoxide,proCasp3 act,LANA-H2B inh,ARFGAP1 inhibitor,ASAP1 inh,procasp7 counter,PC3 dual counter,Procasp7 act
COc1ccc(-c2cc(C(=O)OC3CCOC3=O)c3ccccc3n2)cc1 (stereo not drawn),98,26*,1,-1,6,28*,18,12
O=C(Nc1ccc(O)c(-c2nc3ccccc3s2)c1)C1=COCCO1,91,-1,7,-10,20,32*,2,1
Fc1ccc(NC(=S)Nc2cc(-c3ccccc3)[nH]n2)cc1Cl,88,-9,0,-1,8,-16,.,.
C=CC[C@@H](CC(=O)N(CCO)Cc1ccccc1)C(=O)N[C@H](C)COC(=O)[C@@H](CC=C)Cc1ccc(F)cc1,95,0,-3,4,-5,27*,2,1
N#Cc1cc(Cl)c(N2CCOCC2)cc1C#N,106,-1,1,0,9,4,.,.
COc1ccc(S(=O)(=O)N2CCC(C(=O)NCCC(=O)NCc3cccnc3)CC2)cc1,.,.,.,-13,-8,.,.,.
N#Cc1c2c(c(Nc3ccccc3)n3c1nc1ccccc13)CCC2,107,11,7,12,5,61*,4,1
COC(=O)c1ccccc1SCc1csc(C)n1,74,-4,6,8,-1,2,.,.
C/C(=N\NC(=O)c1c(Cl)c(C)nn1C)c1cccc(NC(=O)C2CCCC2)c1,102,8,0,-1,-1,6,.,.
CCOC(=O)c1c(NC(=O)COC(=O)c2ccccc2NC)sc(C(=O)N(C)C)c1C,99,7,-5,1,-11,29*,-28,-32
CC(C)NC(=O)COc1ccc(S(=O)(=O)N(C)Cc2ccccc2)cc1,75,-4,-5,-7,-11,12,.,.
Cc1cc(C)c(C#N)c(OCC(=O)c2ccc(Br)cc2)n1,129,4,-2,4,-13,46*,-5,-3
COc1ccc(Nc2oc(-c3cccs3)nc2C#N)cc1,87,16,4,1,5,53*,-30,-30
COc1ccc(-c2c(-c3ccc(C#N)cc3)oc(=O)c3cc(OC)c(OC)cc23)cc1,83,15,2,-5,-10,26*,-4,-6
Cc1ccc(Cn2c(=O)c3cccnc3n(CC(=O)Nc3cccc(C(F)(F)F)c3)c2=O)cc1,100,1,0,2,-5,42*,-1,-1
COc1ccc(C2CC(c3ccc(OC)cc3OC(C)=O)=NN2C(=O)c2ccccc2)cc1 (stereo not drawn),96,3,4,-12,2,2,.,.
Cc1c(C(=O)NNC(=O)c2ccccc2O)oc2ccccc12,.,.,.,-1,-1,.,.,.
O=C(Nc1cccnc1)c1sc(Nc2ccccc2)nc1-c1ccccc1,88,10,3,-7,-8,29*,6,1
Cc1ccccc1Nc1nnc(SCC(=O)c2c(N)n(C3CC3)c(=O)[nH]c2=O)s1,.,.,.,18,20,.,.,.
Cc1c(NS(=O)(=O)c2ccc(NCCN3CCOCC3)c([N+](=O)[O-])c2)c(=O)n(-c2ccccc2)n1C,104,-6,5,7,4,0,.,.
Cc1ccccc1C(=O)N1CCC2CC1c1cc(Cl)ccc12 (stereo not drawn),.,.,.,-1,-11,.,.,.
O=c1c(-c2nc3ccccc3s2)cccn1Cc1ccc(Cl)cc1,92,123*,4,2,-2,90*,-29,-36
CCCS(=O)(=O)c1c(S(=O)(=O)CCC)c2cc(-c3ccncc3)ccn2c1C(=O)OC,102,29*,5,-4,8,34*,-29,-35

# Screening data (PubChem BioAssay)
